Reference: ChEMBL document CHEMBL1828506, “New fluorine-containing hydrazones active against MDR-tuberculosis” (Eur J Med Chem, 2011)
Converted amounts (≈) assume the structure as drawn.

How the values were obtained:
[1] = test system: Mycobacterium tuberculosis; assay: Antimycobacterial activity against Mycobacterium tuberculosis H37Rv ATCC 27294 after 28 days by colony forming unit determination; assay type: functional; conditions: H37Rv ATCC 27294, 672 h
Method in brief: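 Compounds added to Sula liquid medium as DMSO solutions (DMSO at most 2%), incubated at 37 °C for 28 days. MIC is the lowest concentration giving visible growth inhibition. Activity was confirmed by CFU counts after subculture onto drug-free Löwenstein-Jensen solid medium.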

[2] = test system: Mycobacterium avium; assay: Antimycobacterial activity against Mycobacterium avium CNTC 330/88 after 14 days; assay type: functional; conditions: CNTC 330/88, 336 h
[3] = test system: Mycobacterium avium; assay: Antimycobacterial activity against Mycobacterium avium CNTC 330/88 after 21 days; assay type: functional; conditions: CNTC 330/88, 504 h
[4] = test system: Mycobacterium kansasii; assay: Antimycobacterial activity against Mycobacterium kansasii CNTC My 235/80 after 7 days; assay type: functional; conditions: CNTC My 235/80, 168 h
[5] = test system: Mycobacterium kansasii; assay: Antimycobacterial activity against Mycobacterium kansasii CNTC My 235/80 after 14 days; assay type: functional; conditions: CNTC My 235/80, 336 h
[6] = test system: Mycobacterium kansasii; assay: Antimycobacterial activity against Mycobacterium kansasii CNTC My 235/80 after 21 days; assay type: functional; conditions: CNTC My 235/80, 504 h
[7] = test system: Mycobacterium kansasii; assay: Antimycobacterial activity against Mycobacterium kansasii CNTC 6509/96 after 7 days; assay type: functional; conditions: CNTC 6509/96, 168 h
[8] = test system: Mycobacterium kansasii; assay: Antimycobacterial activity against Mycobacterium kansasii CNTC 6509/96 after 14 days; assay type: functional; conditions: CNTC 6509/96, 336 h
[9] = test system: Mycobacterium kansasii; assay: Antimycobacterial activity against Mycobacterium kansasii CNTC 6509/96 after 21 days; assay type: functional; conditions: CNTC 6509/96, 504 h
[10] = Selectivity index, ratio of IC50 for human HepG2 cells to MIC for Mycobacterium tuberculosis H37Rv ATCC 27294; assay type: functional
[11] = test system: HepG2; assay: Cytotoxicity against human HepG2 cells measured after overnight incubation by MTT assay; assay type: cell-based
Method in brief: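 HepG2 cells in phenol-red-free RPMI-1640 with 10% FCS, 2 mM L-glutamine and gentamycin, seeded at 5 × 10³ per well. After 24 h at 37 °C, cells were exposed overnight to compound in serum-free medium. MTT (2 mg/mL) for 4 h, formazan dissolved in DMSO, read as OD540 minus OD620. % cytotoxicity versus untreated controls; IC50 taken from dose-response curves. Two independent experiments, 4–8 parallel measurements.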

[12] = test system: PBMC; assay: Cytotoxicity against human PBMC measured after overnight incubation by MTT assay; assay type: cell-based
Method in brief: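 Freshly prepared human PBMC in phenol-red-free RPMI-1640 with 10% FCS, 2 mM L-glutamine and gentamycin, 2.0 × 10⁵ cells per well. After 24 h at 37 °C, overnight compound exposure in serum-free medium. MTT for 4 h, formazan in DMSO, OD540 minus OD620. % cytotoxicity versus controls; IC50 from dose-response curves. Two independent experiments.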

[13] = Hydrolytic stability of the compound in aqueous buffer at pH 7.4 after 48 hrs by HPLC analysis; assay type: physicochemical; conditions: pH 7.4, 48 h
Method in brief: (§1)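 Compound added from DMSO stock to 100 mM buffer (phosphate at pH 3 and 7.4, acetate at pH 5), final 3 nmol/mL. Sampled at set times up to 48 h, in triplicate. Parent compound and ciprofloxacin/formylciprofloxacin quantified by isocratic RP-18 HPLC with fluorescence detection (276/442 nm). Half-life given with 95% confidence intervals.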

[14] = Hydrolytic stability of the compound in aqueous buffer assessed as half life at pH 3 after 48 hrs by HPLC analysis; assay type: physicochemical; method in brief: as §1
[15] = Hydrolytic stability of the compound in aqueous buffer assessed as half life at pH 5 after 48 hrs by HPLC analysis; assay type: physicochemical; method in brief: as §1
[16] = Metabolic stability in rat plasma assessed as parent compound remaining after 48 hrs by HPLC analysis; assay type: ADME, cell-free; conditions: read-out: Stability
Method in brief: (§2)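 Compound spiked into rat plasma from DMSO stock, final 3 nmol/mL. 100 µL aliquots taken at set times and precipitated with an equal volume of acetonitrile. Gradient RP-18 HPLC (phosphate pH 2.0/acetonitrile) with fluorescence detection. Six runs: three to 48 h and three extended to 96 h. Result expressed as % parent compound remaining.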

[17] = Metabolic stability in rat plasma assessed as parent compound remaining after 96 hrs by HPLC analysis; assay type: ADME, cell-free; conditions: read-out: Stability; method in brief: as §2

| Structure (SMILES) | MIC [1] | MIC [2] | MIC [3] | MIC [4] | MIC [5] | MIC [6] | MIC [7] | MIC [8] | MIC [9] | Selectivity Index [10] | IC50 [11] | IC50 [12] | Stability [13] | half-life [14] | half-life [15] | remaining at 48 h [16] | remaining at 96 h [17] |
| --- | --- | --- | --- | --- | --- | --- | --- | --- | --- | --- | --- | --- | --- | --- | --- | --- | --- |
| O=C(N/N=C/Nc1ccc(C(=O)O)c(O)c1)c1ccc(C(F)(F)F)cc1 | 4 µg/mL (≈ 10.9 µM) | 32 µM (≈ 11.8 µg/mL) | 125 µM (≈ 45.9 µg/mL) | 62.5 µM (≈ 23 µg/mL) | 125 µM (≈ 45.9 µg/mL) | 250 µM (≈ 91.8 µg/mL) | 62.5 µM (≈ 23 µg/mL) | 62.5 µM (≈ 23 µg/mL) | 125 µM (≈ 45.9 µg/mL) |  |  |  |  |  |  |  |  |
| O=C(N/N=C/Nc1ccc(C(=O)O)c(O)c1)c1cccc(C(F)(F)F)c1 | 4 µg/mL (≈ 10.9 µM) | 250 µM (≈ 91.8 µg/mL) | 500 µM (≈ 184 µg/mL) | 32 µM (≈ 11.8 µg/mL) | 125 µM (≈ 45.9 µg/mL) | 125 µM (≈ 45.9 µg/mL) | 62.5 µM (≈ 23 µg/mL) | 62.5 µM (≈ 23 µg/mL) | 62.5 µM (≈ 23 µg/mL) |  |  |  |  |  |  |  |  |
| O=C(N/N=C/Nc1ccc(C(=O)O)c(O)c1)c1ccc(F)cc1 | 4 µg/mL (≈ 12.6 µM) | 32 µM (≈ 10.2 µg/mL) | 125 µM (≈ 39.7 µg/mL) | 32 µM (≈ 10.2 µg/mL) | 62.5 µM (≈ 19.8 µg/mL) | 62.5 µM (≈ 19.8 µg/mL) | 32 µM (≈ 10.2 µg/mL) | 32 µM (≈ 10.2 µg/mL) | 32 µM (≈ 10.2 µg/mL) |  |  |  |  |  |  |  |  |
| O=C(N/N=C/Nc1ccc(C(=O)O)c(O)c1)c1cccc(F)c1 | 2 µg/mL (≈ 6.3 µM) | 32 µM (≈ 10.2 µg/mL) | 62.5 µM (≈ 19.8 µg/mL) | 32 µM (≈ 10.2 µg/mL) | 62.5 µM (≈ 19.8 µg/mL) | 62.5 µM (≈ 19.8 µg/mL) | 32 µM (≈ 10.2 µg/mL) | 32 µM (≈ 10.2 µg/mL) | 32 µM (≈ 10.2 µg/mL) | 148.25 | 934 µM | 934 µM |  |  |  |  |  |
| O=C(O)c1ccc(N/C=N/NC(=O)c2ccccc2F)cc1O | 2 µg/mL (≈ 6.3 µM) | 32 µM (≈ 10.2 µg/mL) | 62.5 µM (≈ 19.8 µg/mL) | 32 µM (≈ 10.2 µg/mL) | 32 µM (≈ 10.2 µg/mL) | 62.5 µM (≈ 19.8 µg/mL) | 32 µM (≈ 10.2 µg/mL) | 62.5 µM (≈ 19.8 µg/mL) | 62.5 µM (≈ 19.8 µg/mL) | 192.06 | 1210 µM | 1210 µM |  |  |  |  |  |
| O=C(N/N=C/N1CCN(c2cc3c(cc2F)c(=O)c(C(=O)O)cn3C2CC2)CC1)c1ccc(C(F)(F)F)cc1 | 1 µg/mL (≈ 1.83 µM) | 32 µM (≈ 17.5 µg/mL) | 62.5 µM (≈ 34.1 µg/mL) | 2 µM (≈ 1.09 µg/mL) | 2 µM (≈ 1.09 µg/mL) | 4 µM (≈ 2.18 µg/mL) | 1 µM (≈ 0.545 µg/mL) | 1 µM (≈ 0.545 µg/mL) | 2 µM (≈ 1.09 µg/mL) | 189.21 | 347 µM | 347 µM |  |  |  |  |  |
| O=C(N/N=C/N1CCN(c2cc3c(cc2F)c(=O)c(C(=O)O)cn3C2CC2)CC1)c1cccc(C(F)(F)F)c1 | 2 µg/mL (≈ 3.67 µM) | 250 µM (≈ 136 µg/mL) | 250 µM (≈ 136 µg/mL) | 2 µM (≈ 1.09 µg/mL) | 2 µM (≈ 1.09 µg/mL) | 4 µM (≈ 2.18 µg/mL) | 1 µM (≈ 0.545 µg/mL) | 1 µM (≈ 0.545 µg/mL) | 2 µM (≈ 1.09 µg/mL) | 87.79 | > 322 µM | > 322 µM |  |  |  |  |  |
| O=C(N/N=C/N1CCN(c2cc3c(cc2F)c(=O)c(C(=O)O)cn3C2CC2)CC1)c1ccc(F)cc1 | 1 µg/mL (≈ 2.02 µM) | 62.5 µM (≈ 31 µg/mL) | 125 µM (≈ 61.9 µg/mL) | 4 µM (≈ 1.98 µg/mL) | 4 µM (≈ 1.98 µg/mL) | 8 µM (≈ 3.96 µg/mL) | 8 µM (≈ 3.96 µg/mL) | 8 µM (≈ 3.96 µg/mL) | 16 µM (≈ 7.93 µg/mL) | 634.29 | > 1280 µM | > 763 µM | Stable | 2.9 h | 11.8 h | 87% | 82% |
| O=C(N/N=C/N1CCN(c2cc3c(cc2F)c(=O)c(C(=O)O)cn3C2CC2)CC1)c1cccc(F)c1 | 1 µg/mL (≈ 2.02 µM) | 125 µM (≈ 61.9 µg/mL) | 250 µM (≈ 124 µg/mL) | 4 µM (≈ 1.98 µg/mL) | 4 µM (≈ 1.98 µg/mL) | 8 µM (≈ 3.96 µg/mL) | 4 µM (≈ 1.98 µg/mL) | 4 µM (≈ 1.98 µg/mL) | 4 µM (≈ 1.98 µg/mL) | 402.38 | > 812 µM | > 305 µM |  |  |  |  |  |
